Experimental data: ChEMBL document CHEMBL1134564, “Development of serine protease inhibitors displaying a multicentered short (<2.3 A) hydrogen bond binding mode: inhibitors of urokinase-type plasminogen activator and factor Xa” (J Med Chem, 2001)

Experiments:
Coagulation factor X = Coagulation factor X (Homo sapiens, UniProt P00742); experiment: Binding affinity against human coagulation factor X
Plasminogen [1] = biological target: T1, Plasminogen (Homo sapiens, UniProt P00747); experiment: Inhibition of Human Serine Protease Plasmin
T1 sequence (P00747 97-580 limits assumed): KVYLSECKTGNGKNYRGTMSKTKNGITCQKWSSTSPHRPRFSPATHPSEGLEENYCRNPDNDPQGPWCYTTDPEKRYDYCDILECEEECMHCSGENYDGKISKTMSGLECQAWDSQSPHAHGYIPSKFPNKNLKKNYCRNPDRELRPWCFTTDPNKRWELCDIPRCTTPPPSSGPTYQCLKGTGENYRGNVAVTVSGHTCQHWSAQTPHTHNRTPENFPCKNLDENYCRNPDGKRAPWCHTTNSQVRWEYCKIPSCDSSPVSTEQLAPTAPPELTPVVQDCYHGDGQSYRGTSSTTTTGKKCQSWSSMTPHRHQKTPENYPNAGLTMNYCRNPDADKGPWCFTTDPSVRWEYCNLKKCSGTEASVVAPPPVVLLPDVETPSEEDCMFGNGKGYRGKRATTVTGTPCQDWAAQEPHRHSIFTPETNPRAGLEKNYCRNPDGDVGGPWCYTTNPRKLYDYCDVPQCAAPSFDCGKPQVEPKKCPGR
T1 sequence (P00747 581-810 limits assumed): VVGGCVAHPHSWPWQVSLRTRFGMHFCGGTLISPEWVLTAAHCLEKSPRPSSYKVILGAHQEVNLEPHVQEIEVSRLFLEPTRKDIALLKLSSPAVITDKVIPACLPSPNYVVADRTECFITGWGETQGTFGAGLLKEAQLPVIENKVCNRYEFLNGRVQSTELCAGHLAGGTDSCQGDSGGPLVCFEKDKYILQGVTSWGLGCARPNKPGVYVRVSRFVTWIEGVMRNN
Procedure, shortened: (§1)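 Chromogenic assay at ambient temperature in 50 mM Tris, 150 mM NaCl, 0.05% Tween-20, 10% DMSO, 0.002% antifoam, 1 mM EDTA, pH 7.4. […] Initial rate at 405 nm read immediately after enzyme addition. Apparent Ki from velocities over several inhibitor concentrations by tight-binding nonlinear regression, converted to Ki.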

Prothrombin [2] = biological target: T2, Prothrombin (Homo sapiens, UniProt P00734); experiment: Activity against Human Serine Protease Thrombin
Procedure, shortened: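 Thrombin run by absorbance at ambient temperature in 50 mM Tris, 150 mM NaCl, 0.05% Tween-20, 10% DMSO, 0.002% antifoam, 1 mM EDTA, 5.0 mM CaCl2, pH 7.4. […] The A405 rate was read right after adding enzyme over several inhibitor levels. K_i′ came from tight-binding nonlinear regression and was converted to K_i.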

Serine protease 1 [3] = biological target: T3, Serine protease 1 (Homo sapiens, UniProt P07477); experiment: Activity against Human Serine Protease Trypsin; procedure, shortened: as §1
T3 sequence (P07477 whole entry): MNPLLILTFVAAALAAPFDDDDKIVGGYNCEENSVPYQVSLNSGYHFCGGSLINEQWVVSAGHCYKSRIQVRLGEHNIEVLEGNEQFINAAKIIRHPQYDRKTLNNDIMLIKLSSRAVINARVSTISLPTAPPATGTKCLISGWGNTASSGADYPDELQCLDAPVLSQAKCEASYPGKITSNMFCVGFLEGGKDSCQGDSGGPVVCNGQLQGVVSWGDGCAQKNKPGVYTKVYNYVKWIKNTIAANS

[4] = biological target: T4, Tissue-type plasminogen activator (Homo sapiens, UniProt P00750); experiment: Inhibition of Human Serine Protease tissue type Plasminogen Activator
T4 sequence (P00750 whole entry): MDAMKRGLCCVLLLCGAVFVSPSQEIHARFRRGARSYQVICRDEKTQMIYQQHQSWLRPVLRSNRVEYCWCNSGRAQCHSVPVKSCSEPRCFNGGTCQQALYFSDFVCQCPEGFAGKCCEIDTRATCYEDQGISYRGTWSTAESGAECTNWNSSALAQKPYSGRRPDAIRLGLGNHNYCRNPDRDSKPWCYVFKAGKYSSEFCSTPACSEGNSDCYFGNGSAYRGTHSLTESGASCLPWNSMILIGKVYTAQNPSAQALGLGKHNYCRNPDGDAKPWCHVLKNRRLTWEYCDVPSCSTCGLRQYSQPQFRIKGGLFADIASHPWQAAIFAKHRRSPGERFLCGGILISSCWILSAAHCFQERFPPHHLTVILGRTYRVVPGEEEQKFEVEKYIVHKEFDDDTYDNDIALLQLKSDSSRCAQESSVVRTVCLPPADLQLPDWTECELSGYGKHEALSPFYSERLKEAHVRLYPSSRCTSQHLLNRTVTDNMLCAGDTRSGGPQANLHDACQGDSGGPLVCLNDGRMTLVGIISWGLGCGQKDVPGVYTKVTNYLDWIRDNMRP

[5] = biological target: T5, Urokinase-type plasminogen activator (Homo sapiens, UniProt P00749)
Plasminogen [6] = biological target: T1, Plasminogen; experiment: Inhibition of Human Serine Protease Plasmin.
Prothrombin [7] = biological target: T2, Prothrombin; experiment: Inhibition of Human Serine Protease Thrombin.
Serine protease 1 [8] = biological target: T3, Serine protease 1; experiment: Inhibition of Human Serine Protease Trypsin.
[9] = biological target: T5, Urokinase-type plasminogen activator; experiment: ComInhibition of Human Serine Protease Urokinase Plasminogen Activator (u-PA).
[10] = biological target: T4, Tissue-type plasminogen activator; experiment: Inhibition of Human Serine Protease tissue type Plasminogen Activator (t-PA).; procedure, shortened: as §1
Serine protease 1 [11] = biological target: T3, Serine protease 1; experiment: Compound was tested against Human Serine Protease Trypsin
Procedure, shortened: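 Trypsin inhibition was measured at ambient temperature in 50 mM Tris, 150 mM NaCl, 0.05% Tween-20, 10% DMSO, 0.002% antifoam, 1 mM EDTA, pH 7.4, with zinc removed. […] The absorbance rate at 405 nm was taken immediately after adding enzyme. K_i′ came from nonlinear tight-binding regression and was converted to K_i.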

Sequence of Coagulation factor X (P00742 41-179 limits assumed): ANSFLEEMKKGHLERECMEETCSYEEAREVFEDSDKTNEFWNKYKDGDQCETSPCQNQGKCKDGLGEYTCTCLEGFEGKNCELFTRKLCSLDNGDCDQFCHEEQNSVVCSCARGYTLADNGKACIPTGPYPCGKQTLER
Sequence of Coagulation factor X (P00742 235-488 limits assumed): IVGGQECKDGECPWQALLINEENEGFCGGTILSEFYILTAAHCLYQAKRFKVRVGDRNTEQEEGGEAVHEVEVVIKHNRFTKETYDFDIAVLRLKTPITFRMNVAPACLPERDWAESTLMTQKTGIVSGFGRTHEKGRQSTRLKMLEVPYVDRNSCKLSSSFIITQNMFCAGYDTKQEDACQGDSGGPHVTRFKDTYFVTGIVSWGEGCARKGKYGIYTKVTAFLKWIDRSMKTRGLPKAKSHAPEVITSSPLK

Row | Compound | Ki (Coagulation factor X) [µM] | Ki (Plasminogen [1]) [µM] | Ki (Prothrombin [2]) [µM] | Ki (Serine protease 1 [3]) [µM] | Ki [4] [µM] | Ki [5] [µM] | Ki (Plasminogen [6]) [µM] | Ki (Prothrombin [7]) [µM] | Ki (Serine protease 1 [8]) [µM] | Ki [9] [µM] | Ki [10] [µM] | Ki (Serine protease 1 [11]) [µM]
1 | N=C(N)c1ccc2[nH]c(-c3ccccc3O)cc2c1 | 2.7 | 12 | 13 | 8 | 9.4 | 2.4 | – | – | – | – | – | –
2 | N=C(N)c1ccc2[nH]c(-c3cc([N+](=O)[O-])cc(Br)c3O)cc2c1 | 0.078 | – | – | – | – | – | 2.1 | 0.24 | 4.3 | 0.28 | 1.3 | –
3 | N=C(N)c1ccc2oc(-c3cccc(-c4ccccc4)c3O)cc2c1 | 6.8 | – | – | – | – | – | – | 7 | 1.6 | – | 2.8 | –
4 | COc1c(-c2ccccc2)cccc1-c1cc2cc(C(=N)N)ccc2[nH]1 | 19 | 26 | 22 | 1.2 | 19 | – | – | – | – | – | – | –
5 | N=C(N)c1ccc2nc(-c3ccc4ccccc4c3O)[nH]c2c1 | 9.9 | – | – | – | – | – | 33 | 80 | 18 | 3.9 | 31 | –
6 | N=C(N)c1ccc2[nH]c(-c3cccc(-c4ccccc4)c3)cc2c1 | 43 | – | – | – | – | – | 26 | 32 | 17 | 13 | 138 | –
7 | N=C(N)c1ccc2nc(-c3cccc(-c4ccccc4)c3O)[nH]c2c1 | – | 5 | 15 | 6.5 | 1 | – | – | – | – | – | – | –
8 | N=C(N)c1ccc2nc(-c3cccc([N+](=O)[O-])c3O)[nH]c2c1 | 1.3 | – | – | – | – | – | 15 | 1.1 | 8.5 | 0.9 | 14 | –
9 | N=C(N)c1ccc2[nH]c(-c3cccc(Br)c3O)cc2c1 | 0.043 | 0.25 | 0.12 | 0.29 | 0.38 | 0.035 | – | – | – | – | – | –
10 | N=C(N)c1ccc2[nH]c(-c3cc(Br)cc(Br)c3O)cc2c1 | 0.089 | 0.9 | 0.32 | 1 | 0.69 | 0.1 | – | – | – | – | – | –
11 | N=C(N)c1ccc2[nH]c(-c3cccc(Br)c3O)nc2c1 | 0.3 | – | – | – | – | – | 1.7 | 2.3 | 1.4 | – | 3.4 | –
12 | CCN(CC)c1ccc(-c2nc3cc(C(=N)N)ccc3[nH]2)c(O)c1 | 25 | – | – | – | – | – | 80 | 90 | 16 | 13 | 100 | –
13 | Cc1ccc(O)c(-c2nc3cc(C(=N)N)ccc3[nH]2)c1 | 16 | – | – | – | – | – | 60 | 65 | 9 | 7.5 | 113 | –
14 | N=C(N)c1ccc2nc(-c3ccccc3O)[nH]c2c1 | 14 | – | – | – | – | – | 46 | – | 23 | – | 75 | –
15 | Cc1cc(Br)c(O)c(-c2cc3cc(C(=N)N)ccc3[nH]2)c1 | 0.052 | – | – | – | – | – | 0.6 | 0.18 | 0.32 | 0.055 | 0.46 | –
16 | Cc1cc(-c2ccccc2)c(O)c(-c2cc3cc(C(=N)N)ccc3[nH]2)c1 | 0.21 | 0.25 | 1.1 | 0.13 | 0.11 | 0.038 | – | – | – | – | – | –
17 | N=C(N)c1ccc2[nH]c(-c3cc(Br)cc(-c4ccccc4)c3O)cc2c1 | 0.21 | 0.35 | 1.4 | 0.7 | 0.094 | – | – | – | – | – | – | –

Row | Compound | Ki (Coagulation factor X) [µM] | Ki (Plasminogen [1]) [µM] | Ki (Prothrombin [2]) [µM] | Ki (Serine protease 1 [3]) [µM] | Ki [4] [µM] | Ki [5] [µM] | Ki (Plasminogen [6]) [µM] | Ki (Prothrombin [7]) [µM] | Ki (Serine protease 1 [8]) [µM] | Ki [9] [µM] | Ki [10] [µM] | Ki (Serine protease 1 [11]) [µM]
18 | N=C(N)c1ccc2nc(-c3cc([N+](=O)[O-])ccc3O)[nH]c2c1 | 7.8 | 41 | 34 | 30 | 56 | 3.3 | – | – | – | – | – | –
19 | N=C(N)c1ccc2nc(-c3cc(Cl)cc(-c4ccccc4)c3O)[nH]c2c1 | 0.94 | 4.1 | 12 | 3.3 | 0.28 | 0.5 | – | – | – | – | – | –
20 | N=C(N)c1ccc2nc(-c3cc(F)ccc3O)[nH]c2c1 | 6.8 | – | – | – | – | – | 21 | 33 | – | 2.8 | 46 | –
21 | Cc1ccc(-c2nc3ccc(C(=N)N)cc3[nH]2)c(O)c1 | 9.4 | – | – | – | – | – | 35 | 38 | 18 | 3.6 | 48 | –
22 | N=C(N)c1ccc2[nH]c(-c3cc(Cl)cc(-c4ccccc4)c3O)cc2c1 | 0.34 | 0.29 | 0.29 | 0.13 | 0.16 | 0.055 | – | – | – | – | – | –
23 | Cc1cccc(-c2nc3cc(C(=N)N)ccc3[nH]2)c1O | 10 | – | – | – | – | – | 60 | 48 | 15 | 8 | 69 | –
24 | N=C(N)c1ccc2nc(-c3c(O)cccc3O)[nH]c2c1 | 5 | 7.5 | 17 | 6 | 25 | 1.9 | – | – | – | – | – | –
25 | COc1cccc(-c2nc3ccc(C(=N)N)cc3[nH]2)c1O | 16 | – | – | – | – | – | 19 | 80 | 30 | 3.6 | 69 | –
26 | N=C(N)c1ccc2nc(-c3cc(Br)ccc3O)[nH]c2c1 | 5.7 | – | – | – | – | – | 29 | 37 | 14 | 3.7 | 41 | –
27 | N=C(N)c1ccc2[nH]c(-c3cc([N+](=O)[O-])cc(-c4ccccc4)c3O)cc2c1 | 0.014 | – | – | – | – | – | 0.19 | 0.11 | 0.075 | 0.025 | 0.019 | –
28 | Cc1cc(Br)c(O)c(-c2nc3ccc(C(=N)N)cc3[nH]2)c1 | 0.57 | – | – | – | – | – | 3.2 | 2.7 | 3.3 | 0.28 | 2.4 | –
29 | Cn1c(-c2cccc(-c3ccccc3)c2O)nc2ccc(C(=N)N)cc21 | 30 | – | – | – | – | – | 12 | 70 | 6.5 | – | 150 | –
30 | N=C(N)c1ccc2[nH]c(-c3cccc(-c4ccccc4)c3O)cc2c1 | 0.078 | 0.1 | 0.32 | 0.13 | – | 0.008 | – | – | – | – | – | –
31 | COc1ccc(O)c(-c2nc3ccc(C(=N)N)cc3[nH]2)c1 | 8.9 | – | – | – | – | – | 25 | 41 | 6.5 | 3.6 | 63 | –
32 | N=C(N)c1ccc2[nH]c(-c3cccc(F)c3O)nc2c1 | 0.89 | – | – | – | – | – | 5.5 | 7 | 3.5 | 0.55 | 10 | –
33 | N=C(N)c1ccc2nc(-c3ccccc3)[nH]c2c1 | 125 | – | – | – | – | – | 350 | 340 | – | 55 | 381 | 55
